The source made the active and inactive calls. The rule behind the calls is not given here.
What was measured:
[1] = tested on: U-937; test: Induction of cell cycle arrest in human U937 cells assessed as accumulation at G1 phase at 10 uM after 24 hrs by propidium iodide staining based flow cytometry (reference value: 49.8 +/- 1.5%); assay type: functional
[2] = tested on: HL-60; test: Induction of cell cycle arrest in human HL60 cells assessed as accumulation at G1 phase at 1 uM after 48 hrs by propidium iodide staining based flow cytometry (reference value: 60.4 +/- 0.4%); assay type: functional
[3] = tested on: U-937; test: Induction of cell cycle arrest in human U937 cells assessed as accumulation at subG1 phase at 3 uM after 24 hrs by propidium iodide staining based flow cytometry (reference value: 3.9 +/- 0.8%); assay type: functional
[4] = tested on: U-937; test: Increase in TRAIL expression in human U937 cells at 10 30 uM after 24 hrs by immunoblotting method; assay type: functional, cell-based
How it was run: (§1)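 HL-60 and U937 cells were treated with increasing concentrations for 24 h. Lysates were immunoblotted for TRAIL, DR4 and DR5.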

[5] = tested on: U-937; test: Induction of apoptosis in human U937 cells assessed as pro-caspase-8 cleavage by Western blotting method; assay type: functional, cell-based
How it was run: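 U937 cells exposed to increasing concentrations of the flavonol and harvested at 24 h. Lysates were immunoblotted with antibodies that detect both the pro-caspases and their cleaved forms.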

[6] = tested on: HL-60; test: Induction of apoptosis in human HL60 cells assessed as pro-caspase-8 cleavage by Western blotting method; assay type: functional, cell-based
How it was run: (§2)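 Cells were exposed to a range of compound concentrations and harvested at 24 h. Lysates were immunoblotted for caspase proforms and cleaved forms, and for Bcl-2 family proteins.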

[7] = tested on: HL-60; test: Induction of cell cycle arrest in human HL60 cells assessed as accumulation at S phase at 10 uM after 24 hrs by propidium iodide staining based flow cytometry (reference value: 17.9 +/- 0.6%); assay type: functional
[8] = tested on: U-937; test: Induction of cell cycle arrest in human U937 cells assessed as accumulation at subG1 phase at 3 uM after 48 hrs by propidium iodide staining based flow cytometry (reference value: 6.7 +/- 0.3%); assay type: functional
[9] = tested on: HL-60; test: Induction of cell cycle arrest in human HL60 cells assessed as accumulation at subG1 phase at 3 uM after 24 hrs by propidium iodide staining based flow cytometry (reference value: 3.4 +/- 0.3%); assay type: functional
[10] = tested on: MOLT-3; test: Induction of apoptosis in human MOLT3 cells assessed as reduction in pro-caspase-4 level by Western blotting method; assay type: functional, cell-based; how it was run: as §2
[11] = tested on: HL-60; test: Induction of cell cycle arrest in human HL60 cells assessed as accumulation at S phase at 1 uM after 12 hrs by propidium iodide staining based flow cytometry (reference value: 14.7 +/- 0.3%); assay type: functional
[12] = tested on: U-937; test: Cytotoxicity against human U937 cells at 30 uM in presence of 0.5 ug/mL TRAIL incubated simultaneously with drug for 48 hrs by MTT assay; assay type: functional, cell-based
How it was run: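 U937 cells, MTT viability read-out. One arm received TRAIL at 0.5 µg/mL together with compound at 30 µM for 48 h. The other arm had compound for 24 h, then TRAIL for 24 h. Three independent experiments, each in triplicate.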

[13] = tested on: HL-60; test: Induction of cell cycle arrest in human HL60 cells assessed as accumulation at G1 phase at 1 uM after 24 hrs by propidium iodide staining based flow cytometry (reference value: 53 +/- 1.1%); assay type: functional
[14] = tested on: MOLT-3; test: Induction of apoptosis in human MOLT3 cells assessed as pro-caspase-8 cleavage by Western blotting method; assay type: functional, cell-based; how it was run: as §2
[15] = tested on: HL-60; test: Induction of apoptosis in human HL60 cells assessed as nuclear chromatin condensation at 30 uM after 24 hrs by Hoechst 33258 staining based fluorescence microscopy; assay type: functional, cell-based
How it was run: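 HL-60 cells were treated at 30 µM for 24 h, stained with Hoechst 33258, and scored for chromatin condensation by fluorescence microscopy.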

[16] = tested on: HL-60; test: Induction of cell cycle arrest in human HL60 cells assessed as accumulation at G2/M phase at 10 uM after 48 hrs by propidium iodide staining based flow cytometry (reference value: 17.9 +/- 0.7%); assay type: functional
[17] = tested on: HL-60; test: Induction of cell cycle arrest in human HL60 cells assessed as accumulation at G1 phase at 3 uM after 12 hrs by propidium iodide staining based flow cytometry (reference value: 57.2 +/- 0.9%); assay type: functional
[18] = tested on: U-937; test: Induction of cell cycle arrest in human U937 cells assessed as accumulation at G1 phase at 10 uM after 48 hrs by propidium iodide staining based flow cytometry (reference value: 51.9 +/- 0.9%); assay type: functional
[19] = tested on: U-937; test: Induction of cell cycle arrest in human U937 cells assessed as accumulation at S phase at 3 uM after 48 hrs by propidium iodide staining based flow cytometry (reference value: 18.9 +/- 0.2%); assay type: functional
[20] = tested on: HL-60; test: Increase in DR5 expression in human HL60 cells at 10 30 uM after 24 hrs by immunoblotting method; assay type: functional, cell-based; how it was run: as §1
[21] = tested on: U-937; test: Induction of cell cycle arrest in human U937 cells assessed as accumulation at subG1 phase at 3 uM after 12 hrs by propidium iodide staining based flow cytometry (reference value: 4.6 +/- 0.9%); assay type: functional
[22] = tested on: HL-60; test: Induction of apoptosis in human HL60 cells assessed as pro-caspase-3 cleavage by Western blotting method; assay type: functional, cell-based; how it was run: as §2
[23] = target: MAP kinase p38 (Homo sapiens) (UniProt O15264+Q15759+Q16539+P53778); test: Increase in p38 MAPK phosphorylation in human HL60 cells at 10 to 30 uM after 2 to 6 hrs by Western blotting method; assay type: cell-based; details: HL-60
How it was run: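 HL-60 cells were incubated for a time course. Extracts were immunoblotted with phospho-specific antibodies for ERK 1/2, JNK/SAPK and p38MAPK. Membranes were then stripped and reprobed for the total kinases as loading controls.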

[24] = tested on: HL-60; test: Induction of cell cycle arrest in human HL60 cells assessed as accumulation at G2/M phase at 3 uM after 12 hrs by propidium iodide staining based flow cytometry (reference value: 18.5 +/- 0.5%); assay type: functional
[25] = tested on: U-937; test: Induction of apoptosis in human U937 cells assessed as pro-caspase-9 processing at 3 and 10 uM after 6 to 24 hrs by immunoblotting method; assay type: functional, cell-based
How it was run: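 Kinetic and dose-response experiment: cells were treated with the indicated concentrations and harvested at the indicated times. Pro-caspase-8 and -9 cleavage was detected by immunoblotting with antibodies that bind both the proenzyme and the cleaved fragments.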

[26] = tested on: Raji; test: Cytotoxicity against human Raji cells after 72 hrs by MTT assay; assay type: functional, cell-based
How it was run: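 MTT colorimetric assay with 72 h continuous exposure. IC50 was fitted per experiment by non-linear regression. Values are means with SE from at least three independent experiments, each run in triplicate.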

[27] = tested on: HL-60; test: Induction of apoptosis in human HL60 cells assessed as pro-caspase-9 cleavage by Western blotting method; assay type: functional, cell-based; how it was run: as §2
[28] = tested on: HL-60; test: Induction of cell cycle arrest in human HL60 cells assessed as accumulation at subG1 phase at 3 uM after 12 hrs by propidium iodide staining based flow cytometry (reference value: 6.1 +/- 0.5%); assay type: functional
[29] = tested on: MOLT-3; test: Reduction in Bid expression in human MOLT3 cells by Western blotting method; assay type: functional, cell-based
How it was run: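 Cells (HL-60, Molt-3 or U937) were incubated with increasing concentrations of compound and harvested at 24 h. Cell lysates were then immunoblotted for Bid and other Bcl-2 family members.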

[30] = tested on: HL-60; test: Induction of cell cycle arrest in human HL60 cells assessed as accumulation at S phase at 10 uM after 12 hrs by propidium iodide staining based flow cytometry (reference value: 14.7 +/- 0.3%); assay type: functional

Q: With `O=c1c(O)c(-c2ccc(Br)cc2)oc2ccccc12` as the compound, how does the Activity [1] read?
A: Its Activity is 40.2%.

Q: What about the Activity [2] of the same compound?
A: Its Activity is 57.6%.

Q: And the Activity [3]?
A: The Activity was 5.5%.

Q: What about the Activity [4] of the same compound?
A: Its Activity is “Active”.

Q: And the Activity [5]?
A: The Activity was “Active”.

Q: And the Activity [6]?
A: The Activity was “Active”.

Q: What about the Activity [7] of the same compound?
A: Its Activity is 24.1%.

Q: What about the Activity [8] of the same compound?
A: Its Activity is 16.3%.

Q: What about the Activity [9] of the same compound?
A: Its Activity is 5.9%.

Q: What about the Activity [10] of the same compound?
A: The Activity was “Active”.

Q: And the Activity [11]?
A: The Activity was 15.6%.

Q: What about the Activity [12] of the same compound?
A: Its Activity is “Active”.

Q: What about the Activity [13] of the same compound?
A: Its Activity is 49.5%.

Q: And the Activity [14]?
A: Its Activity is “Active”.

Q: What about the Activity [15] of the same compound?
A: The Activity was “Active”.

Q: And the Activity [16]?
A: The Activity was 5.5%.

Q: What about the Activity [17] of the same compound?
A: Its Activity is 56.7%.

Q: What about the Activity [18] of the same compound?
A: Its Activity is 41.4%.

Q: What about the Activity [19] of the same compound?
A: The Activity was 21.2%.

Q: What about the Activity [20] of the same compound?
A: Its Activity is “Active”.

Q: What about the Activity [21] of the same compound?
A: The Activity was 3.1%.

Q: What about the Activity [22] of the same compound?
A: The Activity was “Active”.

Q: What about the Activity [23] of the same compound?
A: The Activity was “Active”.

Q: What about the Activity [24] of the same compound?
A: The Activity was 18.2%.

Q: What about the Activity [25] of the same compound?
A: Its Activity is “Active”.

Q: What about the IC50 [26] of the same compound?
A: The IC50 was 5.8 µM.

Q: And the Activity [27]?
A: The Activity was “Active”.

Q: What about the Activity [28] of the same compound?
A: Its Activity is 6.3%.

Q: What about the Activity [29] of the same compound?
A: Its Activity is “Active”.

Q: And the Activity [30]?
A: Its Activity is 15.9%.

Source: ChEMBL document CHEMBL3352730, “Synthesis and effects on cell viability of flavonols and 3-methyl ether derivatives on human leukemia cells” (Eur J Med Chem, 2014)
